T cruzi inh – inhibitors of intracellular T. cruzi growth, primary screen, luminescence, NIH3T3 host cells; inhibition, % (no concentration beside the values); hit rate 1.4% among 300,000; T. cruzi beta-gal in NIH3T3, 90 h;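 active = mean inhibition across valid replicates above about 55%, limit read from the data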;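 also: signal also drops with host cell toxicity which is not excluded here; 0% = plate median of DMSO wells and 100% = zero luminescence signal; higher percent means less beta-gal luminescence so fewer parasites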
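Assay system: NIH/3T3 host cells with β-galactosidase reporter T. cruzi; input: 5,000 host fibroblasts per well; compound: single 50 nL compound addition per well in DMSO; timing: ≥90 h infection period, 3 h prior cell attachment; measured by: GalScreen β-gal luminescence, detergent lysis, 60 min; evaluation: percent inhibition of parasite-derived β-gal signal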
Beta apoptosis – inhibitors of cytokine-induced beta cell apoptosis, primary screen, luminescence; INS-1E cytokine-induced death, ATP luminescence, 48 h; percent of positive-control rescue, neutral wells zero; protection from apoptosis, % (test concentration not listed); hit rate 0.8% among 300,000; AID 435005, 2010;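 active = Every replicate reaches about 75%, or at least half do and their mean reaches it too, limit read from the data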;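 also: 0% = cytokine-treated negative control wells and 100% = positive control rescue; higher means more ATP so stronger rescue from cytokine killing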
PREPL inhibitor – PREPL enzyme inhibitors, primary screen, biochemical, fluorescence polarization | recombinant PREPL, fluorescence polarization activity-based probe | inhibition, % at 5.96 µM | hit rate 0.68% among 320,000 | AID 2751, 2010; in the data active = inhibition above about 43%;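 also: 0% = enzyme with DMSO and 100% = wells lacking enzyme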
Target sequence (Q4J6C6 whole entry, looked up): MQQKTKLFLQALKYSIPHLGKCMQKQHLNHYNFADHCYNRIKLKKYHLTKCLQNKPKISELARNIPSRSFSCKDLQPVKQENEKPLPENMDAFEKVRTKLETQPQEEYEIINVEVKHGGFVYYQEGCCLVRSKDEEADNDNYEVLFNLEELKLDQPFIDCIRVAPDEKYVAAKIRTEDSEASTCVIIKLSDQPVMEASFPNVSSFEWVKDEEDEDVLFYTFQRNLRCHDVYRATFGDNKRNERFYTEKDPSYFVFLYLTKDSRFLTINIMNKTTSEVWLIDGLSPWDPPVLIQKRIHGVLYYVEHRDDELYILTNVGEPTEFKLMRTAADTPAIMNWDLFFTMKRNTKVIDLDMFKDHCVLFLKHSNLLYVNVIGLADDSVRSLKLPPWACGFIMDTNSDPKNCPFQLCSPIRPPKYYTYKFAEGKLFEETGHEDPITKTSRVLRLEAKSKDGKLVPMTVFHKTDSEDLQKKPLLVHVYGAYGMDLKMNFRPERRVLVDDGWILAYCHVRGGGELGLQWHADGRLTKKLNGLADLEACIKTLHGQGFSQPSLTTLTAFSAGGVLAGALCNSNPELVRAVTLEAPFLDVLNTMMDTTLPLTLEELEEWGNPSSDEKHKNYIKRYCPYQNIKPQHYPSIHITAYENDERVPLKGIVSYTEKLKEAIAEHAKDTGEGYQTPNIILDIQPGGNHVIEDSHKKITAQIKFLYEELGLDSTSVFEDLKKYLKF
NR3A LBD binder – binders of NR3A ligand-binding domain, primary screen, biophysical, differential scanning fluorimetry, uHTS | Glutamate receptor ionotropic, NMDA 3A (GRIN3A) ligand-binding domain | NR3A LBD differential scanning fluorimetry, Tm shift; 0% = protein alone, 100% = glycine-bound protein | Tm shift relative to glycine control, % at 25 µM | hit rate 2.5% among 340,000;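 active = melting temperature shift of at least 10% of the positive control shift, at one fixed dose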
CHOP inh – inhibitors of CHOP promoter induction, primary screen, cell-based, unfolded protein response, luciferase reporter; hit rate 3.8% among 220,000; inhibition, % at 10 µM; AID 2732, 2010; CHO-K1 CHOP-promoter luciferase, tunicamycin-induced, 15-18 h;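 active = compounds that reduced the stress-induced luciferase reporter signal by more than about 70% of percent inhibition, limit read from the data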;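 also: 0% = tunicamycin plus vehicle and 100% = wells without tunicamycin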
CSC inhib – cancer stem cell viability inhibitors, primary screen, luminescence | inhibition, % at 7.5 µM | cancer stem cell-like cells viability | AID 2717, 2010 | hit rate 1.1% among 300,000; in the data active = inhibition above about 75%; tested in HMLE shEcad cells
The depositor's hits bear a star; ? = inconclusive; . = not tested or not shown. Only some compounds are listed: those with a hit (about 6.7% of all), similar ones and a draw of the others.

SMILES | T cruzi inh | Beta apoptosis | PREPL inhibitor | NR3A LBD binder | CHOP inh | CSC inhib
O=c1[nH]c2ccc(Cl)cc2c(=O)n1Cc1ccco1 | -10 | -2 | -1 | -9 | 81* | -10
CCC(C)(C)n1nnnc1C(c1cccs1)N1CCCCC1 (stereo unspecified) | -3 | 3 | 2 | 0 | 4 | 1
O=C(NC1CCCCC1)c1cc(C2CC2)nn1-c1ccccc1 | . | . | -6 | 0 | . | .
Cc1cccc(Cn2c(O)c(N=NC(=S)Nc3ccccc3F)c3ccccc32)c1 | 60* | 40 | 2 | -9 | -3 | -3
Cc1ccc(/C=N/NC(=O)c2ccc(C(=O)N/N=C/c3ccc(C)s3)o2)s1 | -7 | 3 | -6 | 28* | -25 | -13
COc1ccc(CCNC(=O)[C@H](C)N2C(=O)N3CCc4c([nH]c5ccccc45)[C@@]3(C)C2=O)cc1 | 62* | -3 | 12 | 0 | . | 0
Cc1ccc2nc(NC(=O)C3CCN(S(=O)(=O)c4cccc5nsnc45)CC3)sc2c1 | ? | -3 | -2 | -20 | 63 | 22
COc1ccc([N+](=O)[O-])cc1NC(=O)C(C)OC(=O)CSC(C)C(=O)Nc1cc(C)on1 (stereo unspecified) | 3 | -8 | 6 | 1 | . | -15
Cc1nn(-c2ccccc2)c2sc(C(=O)NNC(=O)COc3ccccc3)cc12 | -1 | -1 | -10 | -3 | -28 | 19
O=C1CCN(Cc2ccccc2)C=C1c1ccc(Br)cc1 | . | 1 | 9 | -10 | . | .
COc1cc2nc(Nc3cccc(F)c3)nc(N)c2cc1OC | 25 | 0 | 24 | 17* | . | -5
Cc1cc(S(=O)(=O)NCc2ccncc2)c(C)cc1Br | -13 | 75* | -9 | -2 | . | -3
N#Cc1c(N2CCCCC2)nc(N2CCCCC2)c2c1CCN(Cc1ccccc1)C2 | 56* | ? | 40 | 1 | 27 | -1
COc1cc(C=O)ccc1OCCOCCOc1c(C)cc(Cl)cc1Cl | . | -4 | -36 | 0 | 41 | 37
CCc1cccc2c(C(=O)CN3C(=O)N(C)C4(CCCCC4)C3=O)c[nH]c12 | . | 0 | 5 | -1 | . | .
CCOC(=O)c1c(NC(=O)C(C)NCc2ccco2)sc2c1CCC(C)C2 (stereo unspecified) | 22 | 4 | 7 | 5 | 73* | 46
COc1ccc(COCC(O)CN(Cc2ccco2)Cc2ccccc2O)cc1 (stereo unspecified) | 9 | 3 | -6 | -9 | 40 | 6
Cc1ccc2oc(Nc3nc(-c4ccccc4)cc(=O)[nH]3)nc2c1 | 75* | . | . | -4 | 101* | .
COc1ccc(CCNC(=O)c2cccnc2Cl)cc1OC | -1 | -10 | 5 | 1 | . | -18
CCOc1ccc(-c2nnn(CC(=O)NCc3ccc(F)cc3)n2)cc1OCC | -3 | -1 | 10 | -11 | 81* | 14
COc1cccc(Nc2nc(N)nc(-c3oc4ccccc4c3C)n2)c1 | 6 | 5 | 13 | 17* | 37 | .
O=S(=O)(Nc1ccc(-n2cccc2)cc1)c1ccc(Cl)c(Cl)c1 | . | 2 | -51 | 35* | -11 | 84*
O=S(=O)(c1ccc(Cl)cc1)N1CCN(Cc2c[nH]c3ccccc23)CC1 | -6 | -5 | 7 | -6 | 71* | 26
N/C(=N\OC(=O)c1ccc(Cl)cc1Cl)c1ccc(Cl)cc1 | 8 | -2 | 2 | 18* | 62 | 6
Cc1cc(C)c(NC(=O)COC(=O)c2cccc3c2C(=O)c2ccccc2C3=O)c(C)c1 | -9 | 3 | 26 | -30 | 51 | 29
SMILES | T cruzi inh | Beta apoptosis | PREPL inhibitor | NR3A LBD binder | CHOP inh | CSC inhib
O=C(/C=C/c1cccc(O)c1)c1ccc(N2CCOCC2)cc1 | -7 | -12 | 2 | -2 | -28 | .
Cc1cc(C(=O)NNS(=O)(=O)c2ccc(C(C)(C)C)cc2)nn1C(C)(C)C | 3 | 12 | 6 | 0 | 22 | 35
CCc1cc(C(=O)N(CCCOC)c2c(N)n(Cc3ccccc3)c(=O)[nH]c2=O)sc1C | 3 | 2 | 14 | -3 | . | -2
COc1ccc(CCNC(=O)c2ccc3c(c2)NC(=O)CS3)cc1OC | 2 | 2 | -4 | -8 | . | -17
CC(/C=C/c1ccc(N(C)C)cc1)=N\N=C1\NC(=O)CC(C(=O)Nc2ccccc2)S1 (stereo unspecified) | 9 | 10 | 22 | -1 | -4 | 0
COc1cc2c(cc1OC)C(c1ccc(Br)cc1)NCC2 (stereo unspecified) | 57* | 0 | -5 | 0 | . | -15
Cc1cc2[nH]c(=O)cc(-c3ccccc3)n2n1 | -12 | 2 | 17 | 0 | . | -6
COC(=O)NCC(c1ccco1)N1CCN(c2ccccc2)CC1 (stereo unspecified) | 18 | 7 | 10 | -2 | -18 | -12
COc1cc(/C=C(\C#N)c2ccccn2)ccc1OCC(=O)Nc1ccc(Br)cc1 | -1 | 3 | -3 | 3 | 70* | ?
Cc1cccc(NC(=O)Cn2c(O)c(N=NC(N)=S)c3ccccc32)c1 | 14 | 8 | 1 | -3 | 94* | 15
Cn1ncc2c(Nc3ccc(Br)cc3)nc(Nc3ccc(Br)cc3)nc21 | 33 | 33 | 24 | . | 56 | 103*
CC(C)c1c(O)ccc2c1CC[C@H]1C(C)(C)CCC[C@]21C | . | . | . | 22* | . | .
O=C(N/N=C/c1ccc(-c2cccc(C(F)(F)F)c2)o1)c1ccccc1Br | 18 | 3 | 19 | 15* | 42 | 64
Cc1ccccc1-c1nc(CN2CCCC(C(=O)NCCCN3CCOCC3)C2)c(C)o1 (stereo unspecified) | 66* | 1 | 20 | -1 | 7 | -3
O=C(COCc1nc2ccccc2c(=O)[nH]1)NC1CCCC1 | -2 | 0 | 16 | 0 | 3 | 13
CCO[C@H]1OC(C(=O)N2CCN(Cc3ccccc3)CC2)=C[C@@H](C2CCCCC2)[C@@H]1CCCO | 28 | 1 | 13 | -4 | 0 | 36
CCOC(=O)c1c(Nc2ccccc2OCCOC)n[nH]c1C | -1 | . | 4 | -1 | 11 | -11
C[C@H]1CC[C@@]2(O[C@H](CCO)C[C@H](O)[C@H]2O)O1 | -18 | -9 | 6 | 1 | . | -9
Cc1ccc(-c2nc(COC(=O)C3=NN(c4ccccc4)C(=O)CC3)cs2)cc1 | . | -7 | -2 | 0 | . | -12
C=C(C)CC(c1ccccc1)N(C(C)=O)c1ccco1 (stereo unspecified) | -24 | 8 | 0 | 1 | -14 | 35
Cc1nn(-c2ccccc2)cc1C(c1c(N)[nH]c(=S)[nH]c1=O)c1c(N)[nH]c(=S)[nH]c1=O | -2 | -12 | -5 | 16* | 1 | -4

Bioassay records (PubChem)
